KCNK3 block – human KCNK3 channel inhibition, primary screen; 340,000 compounds, 0.84% hits; O14649; AID 602410; CHO-KCNK3 thallium flux, FluxOR fluorescence; active compounds read low; B-score at 10 µM;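 active = B-score under library mean minus 4 SD, starting fluorescence ratio at most library mean plus 5 SD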;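 note: more negative B-score means stronger inhibition of thallium flux through KCNK3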
Target sequence (O14649 whole entry, looked up): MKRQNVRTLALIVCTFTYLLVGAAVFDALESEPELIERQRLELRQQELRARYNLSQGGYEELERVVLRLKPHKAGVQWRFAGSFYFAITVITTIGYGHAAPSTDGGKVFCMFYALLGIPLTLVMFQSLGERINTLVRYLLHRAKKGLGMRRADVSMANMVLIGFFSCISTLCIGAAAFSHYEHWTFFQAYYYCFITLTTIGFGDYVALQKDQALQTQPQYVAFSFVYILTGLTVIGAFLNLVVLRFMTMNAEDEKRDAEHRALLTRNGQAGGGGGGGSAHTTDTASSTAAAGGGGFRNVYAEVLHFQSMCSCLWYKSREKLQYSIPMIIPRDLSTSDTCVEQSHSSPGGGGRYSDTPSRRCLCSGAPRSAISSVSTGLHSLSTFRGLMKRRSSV
Kir21 inh – Kir2.1 (mouse) channel inhibition; 310,000 compounds, 0.85% hits; HEK293-Kir2.1, FluxOR thallium flux fluorescence; active compounds read low; AID 1672; B-score at 10 µM;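 active = fluorescence ratio B-score at or below minus 3 SD of library scores, with starting-brightness B-score within 2 SD, cut at about -4.2 in these data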;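 note: channel flux triggered by added potassium and thallium sulfate stimulus; B-score of peak minus minimum fluorescence over baseline after thallium stimulus; more negative B-score means stronger Kir2.1 block with less thallium influx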
hERG protect – shields human hERG channel from block by proarrhythmic agents; Q12809; CHO-hERG, FluxOR thallium flux, dofetilide IC70 present; activation (rescue from dofetilide block), less the hit threshold, % at 10 µM; 310,000 compounds, 0.51% hits;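 active = activation above the mean of controls blocked by dofetilide plus 5 SD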;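 note: thallium influx through hERG after potassium depolarization seen as dye fluorescence rise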
KCNQ1 pot – potentiators or activators of human KCNQ1 potassium channel. P51787. AID 2648. CHO-K1 KCNQ1, thallium flux FluxOR fluorescence; active compounds read high. B-score at 10 µM. 310,000 compounds, 0.35% hits;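 active = fluorescence ratio B-score, a plate-corrected score, at least three library SD, with initial intensity B-score within 5 SD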
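Assay system: CHO-K1 cells stably expressing KCNQ1. Medium: assay buffer for compound exposure, DMSO matched across wells. Timing: 37 °C overnight plating, 90-min dark dye load, 20-min compound pretreatment. Signal: kinetic FluxOR fluorescence, 10 s baseline plus 110 s post-stimulus.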
KCNQ1 inh – blocks the human KCNQ1 potassium channel | CHO-K1 KCNQ1, FluxOR thallium flux fluorescence; active compounds read high | P51787 | 310,000 compounds, 1.3% hits | B-score at 10 µM;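 active = compounds whose thallium flux B-score, printed positive for inhibition, exceeds three library SD while starting fluorescence stays within three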;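 note: channel opened by potassium depolarization with thallium stimulus after 20 min compound exposure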
KCNK9 block – human KCNK9 channel inhibition; Q9NPC2; HEK293 KCNK9, FluxOR thallium flux fluorescence; active compounds read low; B-score at 10 µM; 310,000 compounds, 1.2% hits;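 active = ratio B-score over 3 SD below the library mean, with starting fluorescence within 5 SD of its mean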;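 note: negative B-score means less thallium flux so channel inhibition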
KCNK9 inh conf – human KCNK9 inhibitor confirmation. HEK293 KCNK9 cells, FluxOR thallium flux fluorescence. 4,900 compounds, 43% hits. shares compounds with KCNK9 block. inhibition, % at 10 µM;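 active = thallium signal inhibited by more than 5 SD of the compound-free buffer control wells, on both duplicate plates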
Kir21 sel – mouse Kir2.1 off-target activity of KCNK9 modulators | shares compounds with KCNK9 block | inhibition, % at 10 µM | Kir2.1 cells, FluxOR thallium flux fluorescence | 4,900 compounds, 4% hits;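 active = thallium signal drop more than 5 SD beyond the mean of the no-compound control wells, seen in both duplicate plates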;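 note: signal is fluorescence rise after thallium addition divided by baseline fluorescence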
HEK293 Tl ctr – non-induced cell nonspecific activity of KCNK9 modulators; shares compounds with KCNK9 block; non-induced KCNK9-HEK293, FluxOR thallium flux; 4,900 compounds, 40% hits; inhibition, % at 10 µM;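 active = thallium signal drop beyond 5 SD of the untreated control mean, on both duplicate plates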
Numbers stand for hits. Most compounds without a hit are left out; they make up all but 3.7% or so of the library.

What do the screens show for `CCCCCCCCC(=O)NNC(=O)c1c(O)c2ccccc2n(CCC)c1=O`?
KCNK3 block: inactive; Kir21 inh: inactive; hERG protect: inactive; KCNQ1 pot: inactive; KCNQ1 inh: inactive; KCNK9 block: inactive; KCNK9 inh conf: inactive; Kir21 sel: inactive; HEK293 Tl ctr: inactive

Results for CN(C)c1ccc(/C=C(\C#N)C(=O)NCc2ccco2)cc1 ?
Kir21 inh: inactive; hERG protect: inactive; KCNQ1 pot: inactive; KCNQ1 inh: inactive; KCNK9 block: inactive

What do the screens show for `CSc1ncccc1C(=O)N1CCCC(C(=O)c2ccc3ccccc3c2)C1` (stereo unspecified)?
KCNK3 block: inactive; Kir21 inh: inactive; hERG protect: inactive; KCNQ1 pot: inactive; KCNQ1 inh: inactive; KCNK9 block: inactive; KCNK9 inh conf: inactive; Kir21 sel: inactive; HEK293 Tl ctr: inactive

Results for Cc1ccc(O)c(C2=Nc3ccccc3C2(C)C)c1 ?
KCNK3 block: inactive; Kir21 inh: inactive; hERG protect: inactive; KCNQ1 pot: inactive; KCNQ1 inh: inactive; KCNK9 block: inactive

What do the screens show for `COc1cccc(CNC(=O)c2cc(=O)[nH]c3ccc(S(=O)(=O)N4CCOCC4)cc23)c1`?
KCNK3 block: inactive

Results for Cc1nc(N2CCCCC2)c2c(C)c(C(=O)Nc3ccccc3C(F)(F)F)sc2n1 ?
KCNK3 block: inactive; Kir21 inh: inactive; hERG protect: inactive; KCNQ1 pot: inactive; KCNQ1 inh: inactive; KCNK9 block: inactive

What do the screens show for `CC(=O)N1c2c(ccc3ccccc23)C(C)CC12CCCCC2` (stereo unspecified)?
KCNK3 block: inactive; Kir21 inh: inactive; hERG protect: inactive; KCNQ1 pot: inactive; KCNQ1 inh: inactive; KCNK9 block: -14.2; KCNK9 inh conf: 49.0%; Kir21 sel: inactive; HEK293 Tl ctr: 47.0%

What do the screens show for `Cc1cc(F)ccc1S(=O)(=O)Nc1ccccc1C(=O)N1CCCC1`?
KCNK3 block: inactive

Results for Cc1ccc(CNc2nc(-c3cccs3)nc3ccccc23)cc1 ?
KCNK3 block: inactive; Kir21 inh: inactive; hERG protect: inactive; KCNQ1 pot: inactive; KCNQ1 inh: inactive; KCNK9 block: -8.84; KCNK9 inh conf: 35.5%; Kir21 sel: inactive; HEK293 Tl ctr: 30.0%

Results for O=C(Cc1cccc(NC(=O)C2CCCN(C(=O)C3CC3)C2)c1)Nc1ccc(C(=O)N2CCOCC2)cc1 (stereo unspecified) ?
KCNK3 block: inactive

How did O=C(NCCc1ccc(C(F)(F)F)cc1)C1CCC(=O)N(CCCc2ccccc2)C1 (stereo unspecified) do in these assays?
KCNK3 block: inactive; Kir21 inh: inactive; hERG protect: inactive; KCNQ1 pot: inactive; KCNQ1 inh: inactive; KCNK9 block: inactive

How did CC1(c2ccc(OCC#N)cc2)C=C(c2ccc(OCC#N)cc2)n2nc(C(F)(F)F)nc2N1 (stereo unspecified) do in these assays?
KCNK3 block: inactive; Kir21 inh: inactive; hERG protect: inactive; KCNQ1 pot: inactive; KCNQ1 inh: inactive; KCNK9 block: -9.23; KCNK9 inh conf: 43.0%; Kir21 sel: inactive; HEK293 Tl ctr: 44.0%

What do the screens show for `O=C(Nc1nccs1)C1CCN(S(=O)(=O)c2c(Cl)cccc2Cl)CC1`?
KCNK3 block: inactive; Kir21 inh: inactive; hERG protect: inactive; KCNQ1 pot: inactive; KCNQ1 inh: inactive; KCNK9 block: -16; KCNK9 inh conf: inactive; Kir21 sel: inactive; HEK293 Tl ctr: inactive

Results for CCCCC(=NCCc1c(C)[nH]c2ccccc12)C1=C(O)CC(c2ccccc2)CC1=O (stereo unspecified) ?
KCNK3 block: inactive; Kir21 inh: inactive; hERG protect: inactive; KCNQ1 pot: inactive; KCNQ1 inh: inactive; KCNK9 block: inactive; KCNK9 inh conf: inactive; Kir21 sel: inactive; HEK293 Tl ctr: inactive

High-throughput results deposited in PubChem BioAssay by Johns Hopkins Ion Channel Center.
